For 98 compounds, cytotoxicity results are on record in ChEMBL document CHEMBL4513216, “Probing the Open Global Health Chemical Diversity Library for Multistage-Active Starting Points for Next-Generation Antimalarials” (ACS Infect Dis, 2020).

The nature of the data set: Toxicity liver stage against HepG2, at 10uM. Also noted: test concentration 10 uM, cell line HepG2-A16-CD81EGFP. The settings on record: human, HepG2-A16-CD81EGFP cells; read-out: INHIBITION
The class given is cell-based. Put shortly:
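Uninfected HepG2-A16-CD81EGFP cells, 3 × 10^3 per well, 1536-well, plated on prespotted compound at 10 μM final, parasite-free screening media added to match infected plates; puromycin 10 μM positive, DMSO 0.5% negative; run in parallel with 48 h PbLuc assay at 37 °C, 5% CO2; viability by CellTiter-Glo luminescence, normalized to controls.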
With `CN(C)[C@@H]1CO[C@H](CNC(=O)CC(C)(C)C)[C@H]1O`, the cytotoxicity at 10 µM was -10.8%.
For `COc1cc(C2CC(=O)Nc3c2cnn3C)ccc1O` (stereo not drawn) the value was 45.5%; for `CN(C)c1cccc(C(=O)N2CCCSCC2CN2CCCC2)c1` (stereo not drawn), 7.03%.
As for `CCC(CNC(=O)C1CCC1)(OC)c1ccccc1` (stereo not drawn), the cytotoxicity at 10 µM stood at 1.95%.
As for `CCNC(=O)NCC(CC)(OC)c1ccccc1` (stereo not drawn), the cytotoxicity at 10 µM came out at 2.05%.
For `COc1ccc(C[C@H]2CN(C(=O)C3CC3)CC[C@H]2OC)cc1` the value was 2.67%; for `O=C1CC2(CCCCN2C(=O)c2cccs2)CN1CC1CC1` (stereo not drawn), 2.67%; for `CCc1ccccc1NC(=O)N1CCn2cnc(COC)c2C1`, -11.8%.
For `COc1cc2cc(C(=O)NCCC(=O)O)n(C)c2c(OC)c1OC` the value was 4.76%; for `CC(C)c1noc(C2CCN(C(=O)C3CCCO3)CC2)n1` (stereo not drawn), 8.35%; for `COc1ccc(OC)c(C(C)NS(=O)(=O)c2cnn(C)c2)c1` (stereo not drawn), -3.35%.
On to `Cc1ccc2c(c1)c(C)cc(=O)n2CCC#N`, for which the cytotoxicity at 10 µM was found to be 5.81%.
Then `Cc1nc(C(=O)N2CCc3[nH]nc(Nc4ccccc4)c3C2)co1`, with 6.11%.
Then `CCC(=O)N1CCCCC1c1nc(O)c2c(n1)CN(S(C)(=O)=O)CC2` (stereo not drawn), with 5%.
With `O=C(c1cncs1)N1CCOCC(Cc2ccncn2)C1` (stereo not drawn), the cytotoxicity at 10 µM was found to be 1.13%.
Take `CC1(Cc2ccc(F)cc2)Cc2cc(C(=O)NCCO)ccc2O1` (stereo not drawn): the cytotoxicity at 10 µM was -2.89%.
For `CCc1noc(CCC(=O)N2CCC(c3ccn[nH]3)C2)n1` (stereo not drawn) the value was 6.03%.
For `C[C@@]1(O)CCN(C2CCOCC2)C[C@H]1n1ccc(=O)[nH]c1=O`, the cytotoxicity at 10 µM came out at 4%.
As for `CC(C)c1ncc(CN2CCC(c3n[nH]cc3C(=O)N(C)C)C2)cn1` (stereo not drawn), the cytotoxicity at 10 µM was determined as 2.27%.
On to `CC(=O)N1CCOC(c2cncc(CCC(N)=O)n2)C1` (stereo not drawn), for which the cytotoxicity at 10 µM was -2.74%.
For `c1ccc(CN2CCN(Cc3cnc(C4CCCCO4)nc3)CC2)cc1` (stereo not drawn) the value was -1.71%; for `Cc1nc(C)c(C(=O)N2CCCC(c3cnccn3)C2)s1` (stereo not drawn), -20.6%; for `CS(=O)(=O)c1cn[nH]c1C1CCCCN1C(=O)c1cncs1` (stereo not drawn), -19.1%.
With `CCS(=O)(=O)N1CCN(C(C)(C)CO)CC1`, the cytotoxicity at 10 µM was -2.48%.
As for `N#Cc1ccc(F)c(CNc2ccc(F)cc2OCCO)c1`, the cytotoxicity at 10 µM was -1.98%.
As to `Cc1ccc(CNC(=O)c2ccc(CNS(C)(=O)=O)o2)cc1F`, the cytotoxicity at 10 µM is 15.2%.
For the compound `CC(C)(C)CNC(=O)c1ccc(C(=O)O)cn1`, the cytotoxicity at 10 µM was -4.01%.
In the case of `Cn1cc(CNc2nc3cc(Cl)ccc3n2C)cn1`, the cytotoxicity at 10 µM was determined as 16.8%.
With `COc1ccc(CCNc2cc(-c3nc(C)no3)ccn2)cc1OC`, the cytotoxicity at 10 µM was found to be 3.39%.
Then `O=C(C1CCCOC1)N1CCN(CC(F)(F)F)c2ccccc21` (stereo not drawn), with 8.09%; and `CC(C)CN(c1cn[nH]c1)S(=O)(=O)c1cccc(C#N)c1`, with 8.75%; and `CCCN(CC1COc2ccccc2O1)C(=O)c1ncoc1CC` (stereo not drawn), with -42.2%.
Then `COc1ccc(OC)c(CNCc2c(C)nc3sc(C)cn23)c1`, with 7.06%; and `COC(=O)C(C)CN(Cc1ccccc1)C(=O)CN1CCCNC1=O` (stereo not drawn), with 0.124%; and `CNC(=O)NC(=O)CNc1cc(C(=O)OC)cc(C(F)(F)F)c1`, with -0.0264%.
For `CCOc1cc(Cl)ccc1CNC(=O)N1CCCC(CO)C1` (stereo not drawn), the cytotoxicity at 10 µM was found to be 9.54%.
Regarding `COc1ccc(Cl)cc1NC(=O)CCNc1ccc(C#N)cn1`, the cytotoxicity at 10 µM came out at 2.59%.
Then `Cc1cnn(CC2CCCCN2C(=O)CCCc2nc(C)no2)c1` (stereo not drawn), with 1.46%; and `COCCN(CCC#N)S(=O)(=O)c1ccc(F)cc1F`, with -3.54%.
Then `CCNC(=O)NC(=O)CN1CCCC1c1nc(C2CCCCC2)co1` (stereo not drawn), with 8.08%; and `COc1ccccc1C1(CNc2cc(C(=O)N(C)C)ccn2)CC1`, with -1.6%; and `CCOCc1ccccc1NC(=O)NCC(C)(O)c1ccsc1` (stereo not drawn), with -1.09%.
For `O=C1NCCCCC1NS(=O)(=O)N1CCCCC1` (stereo not drawn) the value was 1.48%.
On to `O=C(Nc1cc(C2CCOCC2)[nH]n1)c1cc[nH]n1`, for which the cytotoxicity at 10 µM is -3.43%.
`O=C(Cn1cncn1)NCC1(O)CCCc2ccccc21` (stereo not drawn): the cytotoxicity at 10 µM was -54.8%.
Consider `CCc1noc(CC)c1CC(=O)N1CCC(C(=O)NC(C)C)CC1`, for which the cytotoxicity at 10 µM is -10.9%.
With `Cc1cccc(CN2CCN(C(=O)c3cccnc3O)CC2)c1`, the cytotoxicity at 10 µM stood at 1.73%.
Take `CSCC(C)(O)CNc1ccccn1` (stereo not drawn): the cytotoxicity at 10 µM turned out to be 8.26%.
On to `CN(CCc1nc2ccccc2c(=O)[nH]1)CCC(F)(F)F`, for which the cytotoxicity at 10 µM was -2.27%.
Then `CCN(CC1CN(Cc2ncc[nH]2)CCO1)c1cccnn1` (stereo not drawn), with 1.31%; and `CC(C#N)CSc1ccccc1NCC(=O)Nc1ccc(F)cc1` (stereo not drawn), with 8.19%; and `CC(C)(C)c1n[nH]c(C2CN(C(=O)c3csnn3)CCO2)n1` (stereo not drawn), with -2.44%.
For `Cc1ccc(CCNC(=O)N2CCCC(Cc3nccn3C)C2)cn1` (stereo not drawn), the cytotoxicity at 10 µM was -9.26%.
As for `Cc1noc(C)c1CN1CCn2c(COC(C)C)nnc2C1`, the cytotoxicity at 10 µM is -113%.
For `Cc1oncc1C(=O)N1CC[C@H]2C[C@H](c3ccncn3)O[C@@H]2C1`, the cytotoxicity at 10 µM is -67.4%.
Then `C[C@@H]1CN(C(=O)c2nc3sccn3c2-c2ncc[nH]2)C[C@H](C)O1`, with 3.85%; and `O=C1CCC(CCC(=O)N2CCC2c2cccs2)=NN1` (stereo not drawn), with 6.13%.
With `CCC(C)N(Cc1sccc1C)C(=O)c1ccc2cccnc2n1` (stereo not drawn), the cytotoxicity at 10 µM came to 2.05%.
Take `COc1cccc(OCC2CCCN(C(=O)CCc3cc(O)no3)C2)c1` (stereo not drawn): the cytotoxicity at 10 µM came out at 0.611%.
Take `O=C(c1ccc2c(c1)CCC2)N1CCN(c2ccc(Cl)cn2)CC1`: the cytotoxicity at 10 µM was -2.27%.
For `CC1=C(C(=O)N2CCOC(Cc3cccc(C(F)(F)F)c3)C2)OCCO1` (stereo not drawn) the value was 5.31%; for `Cc1cccc(=O)n1CCCNc1nc(N(C)C)nc2c1CCNC2`, -0.545%.
For `Cc1nn(C)c2nc(-c3ccccn3)nc(NCCC3CCCN3C)c12` (stereo not drawn) the value was 1.91%; for `CN(C)CC(=O)NC1CC(=O)N(CCc2ccccc2)C1` (stereo not drawn), -1.73%.
As to `CC(C)[C@H]1CN(c2ccncc2)C[C@@H]1NC(=O)C1(C#N)CCOCC1`, the cytotoxicity at 10 µM was -9.21%.
Turning to `CCc1ccc2nc(C)cc(C(=O)NCc3csc(N(C)C)n3)c2c1`, the cytotoxicity at 10 µM was 2.64%.
For the compound `O=C(NCCSc1ccccc1)[C@H]1CNC[C@H](C(=O)N2CCOCC2)C1`, the cytotoxicity at 10 µM is -1.97%.
Regarding `Cc1noc(C)c1CCCNC(=O)Nc1ccc2c(c1)CC(=O)N2`, the cytotoxicity at 10 µM was -16%.
For `Cc1ccc2c(c1)c(CNC(C)Cn1nc(C)cc1C)nn2C` (stereo not drawn) the value was -10.5%; for `COc1ccc(Cc2ncc3c(n2)CN(C(=O)C(C)(C)OC)C3)cc1`, -1.24%.
Then `CS(=O)(=O)CC(=O)N(CCN1CCOCC1)Cc1ccco1`, with 3.11%.
As for `CCc1nc(N2CCCC(CCCOC)(C(=O)O)C2)ncc1C` (stereo not drawn), the cytotoxicity at 10 µM amounted to 3.43%.
As for `CC(C)n1ccnc1CN1CCCN(C(=O)c2cnn(C)c2)CC1`, the cytotoxicity at 10 µM was -22.4%.
For `Cc1cc(C(=O)N2CCCC(n3cncn3)C2)no1` (stereo not drawn) the value was -9.98%; for `O=C(NCc1ccncc1)Nc1cc(C(F)(F)F)c[nH]c1=O`, -9.86%; for `COc1c(CNCc2ccc(N(C)C)nc2)c(C)nn1C`, -12.3%.
Then `NC(=O)C1CCN(C(=O)NCc2cccnc2OC2CCCC2)C1` (stereo not drawn), with -7.12%; and `NC(=O)COc1cccc(CN2CCc3cncnc3C2)c1`, with -12.9%; and `Cn1ccnc1CN1CCCN(Cc2noc(C3CC3)n2)CC1`, with -3.33%.
For the compound `CCOc1ccnc(N2CCN(C(=O)c3c(CC)noc3C)CC2)n1`, the cytotoxicity at 10 µM was -5.43%.
In the case of `CNC(=O)CCNC(=O)c1cc(C)n(-c2cccc(OC)c2)c1C`, the cytotoxicity at 10 µM was -10.2%.
For the compound `CN(Cc1noc(C2CC2)n1)C1CCN(CCc2cnn(C)c2)C1` (stereo not drawn), the cytotoxicity at 10 µM is -0.222%.
Turning to `O=C(Cc1csc(-c2ccco2)n1)N1CCCC1Cn1cccn1` (stereo not drawn), the cytotoxicity at 10 µM is -11.2%.
As for `CCN(Cc1nc2c(cnn2C)c(=O)[nH]1)c1cccc(C)c1`, the cytotoxicity at 10 µM was -7.09%.
For `COc1ccc(COCC(O)CNC(=O)Cc2ccc(C)cc2)cc1` (stereo not drawn) the value was -5.62%; for `CCN1CCC(NC(=O)CN2CCCC2Cn2cc(C)cn2)CC1` (stereo not drawn), -8.84%; for `CCc1ccccc1-n1cc(O)c(C(=O)N2CCCCC2)n1`, 0.495%.
On to `Cc1ccc(N2CCCN(C(=O)c3c(C)oc(C)c3C)CC2)nn1`, for which the cytotoxicity at 10 µM worked out at 5.46%.
For `Cc1ccc(NC2CCN(C(=O)c3n[nH]c4ccccc34)CC2)nn1` the value was 2.96%; for `O=C(NCCCn1cncn1)NCC(c1ccco1)N1CCCCC1` (stereo not drawn), 0.987%.
With `Cc1cnn(CC2CCCCN2C(=O)c2ccc3nnc(C)n3c2)c1` (stereo not drawn), the cytotoxicity at 10 µM worked out at 7.87%.
For `NCC(=O)N1CCCC1c1n[nH]cc1-c1ccccc1F` (stereo not drawn) the value was 2.37%; for `CCc1nc(CNC(C)c2cccc(N3CCCC3=O)c2)cs1` (stereo not drawn), 7.28%.
For `O=C(N[C@@H]1CN(Cc2ccoc2)[C@@H]2CCCO[C@@H]21)C1CC1` the value was 0.0515%; for `CO[C@H]1CCN(S(=O)(=O)c2cn(C)cn2)[C@H]1Cc1cnn(C)c1`, 2.63%; for `O=C1N(CC2CC2)CCC12CCN(Cc1ccoc1)CC2`, -0.302%.
For the compound `c1ccc(CN2C[C@@H]3COC[C@]3(COCC3CCOCC3)C2)nc1`, the cytotoxicity at 10 µM is -0.326%.
Then `COCC1N(S(=O)(=O)c2cn(C)cn2)C2CCC1(O)CC2` (stereo not drawn), with -2.04%.
